Bioassay records from PubChem BioAssay.
SENP8 block-1: inhibitors of human SENP8 protease | purified SENP8, Z-RLRGG-aminoluciferin cleavage, luminescence | inhibition, % at 10 µM | 330,000 compounds, 1.2% hits; in the data active means inhibition above about 50%
Platelet DG rel: platelet dense granule release activity; 300,000 compounds, 0.22% hits; human platelet-rich plasma, SFLLRN dense granule ATP release, luminescence; inhibition, %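 (compounds screened at 7.5 µM in platelet-rich plasma)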;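 active means mean replicate score, as percent of positive control, at or above 50; inconclusive means mean below 50 but at least one replicate at or above 50; inactive means mean and every replicate below 50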
SENP1 FRET inh: inhibitors of human SENP1 SUMO protease catalytic domain. Q9P0U3. recombinant SENP1 catalytic domain, CyPet-SUMO1-YPet FRET cleavage. inhibition, % at 10 µM. 360,000 compounds, 0.21% hits. AID 624204;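 active means inhibition at least 30% at 10 µM, raw YFP signal under a set limit, fluorescence ratio 0.5 to 1.5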;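 further: 0% = enzyme with DMSO and 100% = no enzyme wells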
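Test system: human SENP1 catalytic domain; medium: Tris pH 8 buffer plus EDTA, NaCl, BME, BSA, NP40, catalase; incubation: 50 min reaction at room temperature; technique: FRET, CFP and YFP emission; controls: no-enzyme low control and enzyme-plus-DMSO high control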
SENP8 block-2: SENP8 (human) protease inhibition; recombinant SENP8, Nedd8 substrate fluorescence; Q96LD8; inhibition, % at 20 µM; 360,000 compounds, 0.64% hits; in the data active means inhibition mostly above about 40%, no sharp cut-off; inactive means mostly below about 27%
SENP6 inh: blocks the human protease SENP6; 330,000 compounds, 1.8% hits; Recombinant SENP6 catalytic domain, aminoluciferin luminescence; inhibition, % at 10 µM; AID 2599; Q9GZR1;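 active means inhibition above about 50% at the single tested dose, limit read from the data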;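 further: plate controls were DMSO wells with enzyme for no effect and DMSO wells lacking enzyme for full effect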
Target sequence (Q9GZR1 628-1112 limits assumed): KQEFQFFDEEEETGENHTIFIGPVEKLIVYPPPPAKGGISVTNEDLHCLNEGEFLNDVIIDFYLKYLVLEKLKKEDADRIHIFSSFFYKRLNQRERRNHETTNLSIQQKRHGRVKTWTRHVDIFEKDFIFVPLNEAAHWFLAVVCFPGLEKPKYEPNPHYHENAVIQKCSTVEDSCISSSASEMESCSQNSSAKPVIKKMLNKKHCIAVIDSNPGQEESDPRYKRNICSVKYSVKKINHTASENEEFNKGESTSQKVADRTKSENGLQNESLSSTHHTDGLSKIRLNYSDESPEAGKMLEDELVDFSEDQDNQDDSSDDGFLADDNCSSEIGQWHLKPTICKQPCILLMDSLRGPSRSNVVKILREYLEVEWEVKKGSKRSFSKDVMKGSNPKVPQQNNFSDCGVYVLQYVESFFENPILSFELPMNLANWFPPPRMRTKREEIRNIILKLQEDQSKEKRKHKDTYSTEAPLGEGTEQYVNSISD
SENP7 inh: blocks the human protease SENP7; AID 434973; 330,000 compounds, 1.5% hits; recombinant SENP7, Z-RLRGG-aminoluciferin luminescence, 40 min; Q9BQF6; inhibition, % at 5 µM;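 active means inhibition above about 50% at the single test dose, limit read from the data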;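 further: plate controls were DMSO with enzyme for no effect and no enzyme buffer wells for full effect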
SENP1 conf: confirmation of human SENP1 SUMO protease inhibitors; inhibition, % at 10 µM; recombinant SENP1, CyPet-SUMO1-YPet FRET cleavage; shares compounds with SENP1 FRET inh; 520 compounds, 34% hits; in the data active means inhibition mostly above about 35%, no sharp cut-off; inactive means mostly below about 32%;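 further: 0% = enzyme with DMSO and 100% = no enzyme control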
SENP1 kinetic: confirmation of human SENP1 SUMO protease inhibitors, kinetic; shares compounds with SENP1 FRET inh; recombinant SENP1, CyPet-SUMO1-YPet FRET kinetic cleavage; inhibition, % at 10 µM; 520 compounds, 26% hits; AID 651690; in the data active means inhibition mostly above about 32%, no sharp cut-off; inactive means mostly below about 29%;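 further: 0% = DMSO with enzyme and 100% = no enzyme substrate only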
* marks the source's active call; other numbers are inactive results. Shown are actives, neighbours in structure and some others; about 2.6% of the full set was active somewhere.

For O=C(NCCc1nc(-c2ccc(F)cc2)no1)c1ccc(F)cc1 the results were SENP8 block-1 1.6, SENP1 FRET inh 1.4, SENP8 block-2 -5.6, SENP6 inh 5.4 and SENP7 inh -3.5.
`Cc1cc(Oc2ccc(=O)n(C)n2)nc(SCC(N)=O)n1` gave SENP8 block-1 -4.3, Platelet DG rel -4.5, SENP1 FRET inh 38.0*, SENP8 block-2 10.1, SENP6 inh -15.8, SENP7 inh -9.9, SENP1 conf -2.4 and SENP1 kinetic -3.7.
CCOc1cc(Br)cc(/C=C2\SC(=Nc3ccccc3)NC2=O)c1O was read as SENP8 block-1 0.2, Platelet DG rel 6.4, SENP1 FRET inh 35.3*, SENP8 block-2 14.0, SENP6 inh 2.0, SENP7 inh -1.9, SENP1 conf 69.4* and SENP1 kinetic 45.3*.
`COc1cc(NC(=O)CC(C)S(=O)(=O)c2cc3c(cc2C)NC(=O)CO3)cc(OC)c1OC` (stereo not given) gave SENP8 block-1 0.3, Platelet DG rel -59.6, SENP1 FRET inh 0.7, SENP8 block-2 14.4, SENP6 inh 0.9 and SENP7 inh -1.7.
COc1cc(/C=C/c2ccc3c([N+](=O)[O-])cccc3n2)ccc1OCC(=O)O was read as SENP8 block-1 1.0, Platelet DG rel 13.0, SENP1 FRET inh 53.9*, SENP8 block-2 34.2, SENP6 inh -2.2, SENP7 inh -0.6, SENP1 conf 25.6 and SENP1 kinetic 18.8.
`CC1(C)c2ssc(=S)c2-c2ccccc2N1C(=O)c1ccco1` gave SENP8 block-1 -7.7, Platelet DG rel 0.8, SENP1 FRET inh 32.2*, SENP8 block-2 34.3, SENP6 inh -7.9, SENP7 inh -0.8, SENP1 conf 3.7 and SENP1 kinetic 9.0.
For CN(C)NC(=S)Nc1ccc2nc(-c3ccccn3)c(-c3ccccn3)nc2c1 the results were SENP8 block-1 -2.1, Platelet DG rel 4.4, SENP1 FRET inh 59.0*, SENP8 block-2 -92.1, SENP6 inh -5.5, SENP7 inh -13.2, SENP1 conf 37.8* and SENP1 kinetic 30.6.
`Cc1cccc(C)c1NC(=O)C1C(c2ccccc2)=Nc2ccccc2N1C(=O)c1cnccn1` (stereo not given) gave SENP1 FRET inh 36.9*, SENP8 block-2 0.9, SENP1 conf 16.4 and SENP1 kinetic 14.6.
Screening NS(=O)(=O)c1ccc(CNC(=S)NC2CCCCC2)cc1 returned SENP8 block-1 -3.3, Platelet DG rel -5.1, SENP1 FRET inh 39.6*, SENP8 block-2 16.3, SENP6 inh -20.5, SENP7 inh -5.3, SENP1 conf -5.0 and SENP1 kinetic -4.7.
COC(=O)[C@@]12C[C@@H](CC(=O)NCc3cccs3)C(=O)N(Cc3cccc4ccccc34)C1=CCC(C)(C)C2 was read as SENP1 FRET inh 1.6 and SENP8 block-2 8.4.
CCOC(=O)CC(NS(=O)(=O)c1ccc2[nH]cc(C(=O)O)c(=O)c2c1)c1ccc(OCC)c(OC)c1 (stereo not given) was read as SENP8 block-1 -1.4, Platelet DG rel -2.9, SENP1 FRET inh -1.2, SENP8 block-2 -5.6, SENP6 inh -5.6 and SENP7 inh -0.5.
Screening CCOC(=O)c1c(=O)n(O)c2ccc(C)cc2[n+]1[O-] returned SENP8 block-1 -9.6, Platelet DG rel -0.7, SENP1 FRET inh 46.9*, SENP8 block-2 9.9, SENP6 inh -10.1, SENP7 inh -1.7, SENP1 conf 9.6 and SENP1 kinetic 9.5.
COC(=O)[C@@]12C[C@@H](CC(=O)N3CCOCC3)C(=O)N(CCc3ccc(OC)c(OC)c3)C1=CCC(C)(C)C2 was read as SENP1 FRET inh 2.0 and SENP8 block-2 9.6.
`CC(C)n1nccc1NC(=O)COC(=O)c1ccc(NC(N)=O)cc1` gave SENP8 block-1 2.1, SENP1 FRET inh 3.2, SENP8 block-2 8.6, SENP6 inh -6.0 and SENP7 inh 7.4.
For O=C(NCC(F)(F)F)c1ccc(S(=O)(=O)Nc2ccccc2N2CCCC2)cc1 the results were SENP8 block-1 6.1, SENP1 FRET inh 30.3*, SENP8 block-2 7.9, SENP6 inh 11.4, SENP7 inh 6.3, SENP1 conf -1.8 and SENP1 kinetic -7.0.
`CC(C)Nc1ccc(C(CC(N)=O)NC(=O)Cc2cccc3ccccc23)cc1[N+](=O)[O-]` (stereo not given) gave SENP8 block-1 6.0, Platelet DG rel -1.3, SENP1 FRET inh 40.6*, SENP8 block-2 18.1, SENP6 inh -5.8, SENP7 inh -2.9, SENP1 conf -5.5 and SENP1 kinetic -4.7.
`O=C(N/N=C(\CC(=O)c1cccs1)C(F)(F)F)c1ccncc1` gave SENP8 block-1 5.4, Platelet DG rel 14.8, SENP1 FRET inh 40.2*, SENP8 block-2 34.3, SENP6 inh 4.0, SENP7 inh 5.8, SENP1 conf 50.3* and SENP1 kinetic 38.0*.
`CC1CCN(C(=O)Nc2ccc3nsnc3c2)CC1` gave SENP8 block-1 -3.5, Platelet DG rel -6.2, SENP1 FRET inh 21.5, SENP8 block-2 -316.0, SENP6 inh -11.4 and SENP7 inh 0.5.
Screening O=C(N/N=C/c1ccc(N2CCOCC2)cc1)c1ccc(O)cc1 returned SENP8 block-1 17.4, Platelet DG rel 13.2, SENP1 FRET inh 34.5*, SENP8 block-2 -368.8, SENP6 inh 3.0, SENP7 inh 4.6, SENP1 conf 25.1 and SENP1 kinetic 17.3.
Screening CCOc1ccc(C(C)=O)cc1COc1ccc(-c2nnco2)cc1 returned SENP8 block-1 1.8, Platelet DG rel -3.7, SENP1 FRET inh 0.7, SENP8 block-2 6.1, SENP6 inh -5.2 and SENP7 inh -6.7.
Cc1cccc(N=Nc2c(C)nn(-c3ccccc3)c2N)c1C was read as SENP8 block-1 4.9, Platelet DG rel -1.4, SENP1 FRET inh -1.3, SENP8 block-2 28.3, SENP6 inh 4.6 and SENP7 inh -6.5.
O=C(c1ccccc1)[C@@H]1[C@@H]2C(=O)N(c3ccc(F)cc3)C(=O)[C@@H]2C2CCCN21 (stereo not given in full) was read as SENP8 block-1 -5.0, Platelet DG rel -2.7, SENP1 FRET inh 75.6*, SENP8 block-2 2.1, SENP6 inh -20.6, SENP7 inh -7.8, SENP1 conf 73.3* and SENP1 kinetic 47.9*.
Cc1cc(N/N=C/c2cccc(Br)c2)nc2ccccc12 was read as SENP8 block-1 5.5, Platelet DG rel 2.5, SENP1 FRET inh -0.5, SENP8 block-2 -88.8, SENP6 inh 42.5 and SENP7 inh 32.1.
